From ChEMBL document CHEMBL1149272, “Catecholic flavonoids acting as telomerase inhibitors” (J Med Chem, 2004)
pIC50: −log10 of the molar value. Calls of active or inactive are those of the source. The calls are words filed in the database; no cut-off is given here.

What was measured:
[1] = biological target: T1, Telomerase reverse transcriptase (Homo sapiens, UniProt O14746); test: Inhibition of human telomerase from HEK293 cell extracts by Flash-Plate assay; type: cell-free
Method in brief: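 Affinity-enriched telomerase extract from HEK293 cells overexpressing telomerase, adjusted to 5 fmol dNTP incorporation min-1 µL-1, in buffer with 50 mM Tris-acetate pH 8.5, 150 mM K acetate, 1 mM MgCl2, 1 mM EGTA. Buffer also held 10 µM dATP, 20 µM dGTP, 120 µM TTP and 500 nM 5'-biotinylated primer. Compounds in DMSO at 0.01-10 µM; 2 h at 37 °C. Elongated primer hybridized to a 33P-labeled complementary probe, captured on streptavidin Flash-Plate; IC50 from radioactivity.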

[2] = biological target: T1, Telomerase reverse transcriptase; conditions: 1 uM
[3] = biological target: T1, Telomerase reverse transcriptase; conditions: A-431, 1 uM
[4] = biological target: DNA-directed RNA polymerase (Enterobacteria phage T3) (UniProt P07659); test: Inhibition of T3 RNA polymerase up to 2 uM
DNA-directed RNA polymerase (Enterobacteria phage T3), sequence (P07659 whole entry): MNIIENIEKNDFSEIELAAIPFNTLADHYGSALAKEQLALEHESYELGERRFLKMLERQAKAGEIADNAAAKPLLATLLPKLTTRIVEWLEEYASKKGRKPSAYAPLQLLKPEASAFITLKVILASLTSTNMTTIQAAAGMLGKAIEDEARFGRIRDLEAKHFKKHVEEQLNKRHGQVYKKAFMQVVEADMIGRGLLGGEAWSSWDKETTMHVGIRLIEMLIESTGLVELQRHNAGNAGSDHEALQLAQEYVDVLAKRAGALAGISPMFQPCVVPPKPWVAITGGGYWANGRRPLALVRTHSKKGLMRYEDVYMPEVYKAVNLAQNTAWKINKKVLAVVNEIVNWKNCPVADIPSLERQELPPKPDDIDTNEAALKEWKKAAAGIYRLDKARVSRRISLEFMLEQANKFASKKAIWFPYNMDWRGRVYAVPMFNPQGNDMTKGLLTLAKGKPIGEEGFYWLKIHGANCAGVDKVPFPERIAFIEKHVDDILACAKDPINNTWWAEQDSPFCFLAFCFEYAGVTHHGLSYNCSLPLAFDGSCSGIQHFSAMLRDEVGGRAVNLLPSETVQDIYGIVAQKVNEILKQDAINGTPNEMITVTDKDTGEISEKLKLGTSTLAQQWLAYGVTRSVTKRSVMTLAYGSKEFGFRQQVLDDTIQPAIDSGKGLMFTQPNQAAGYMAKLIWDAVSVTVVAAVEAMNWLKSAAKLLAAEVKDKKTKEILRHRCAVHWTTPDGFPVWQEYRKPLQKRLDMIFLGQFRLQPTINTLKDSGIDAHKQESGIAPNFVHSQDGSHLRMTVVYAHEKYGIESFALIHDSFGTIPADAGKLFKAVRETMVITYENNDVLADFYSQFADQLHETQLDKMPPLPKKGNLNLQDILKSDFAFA

T1 sequence (O14746 whole entry): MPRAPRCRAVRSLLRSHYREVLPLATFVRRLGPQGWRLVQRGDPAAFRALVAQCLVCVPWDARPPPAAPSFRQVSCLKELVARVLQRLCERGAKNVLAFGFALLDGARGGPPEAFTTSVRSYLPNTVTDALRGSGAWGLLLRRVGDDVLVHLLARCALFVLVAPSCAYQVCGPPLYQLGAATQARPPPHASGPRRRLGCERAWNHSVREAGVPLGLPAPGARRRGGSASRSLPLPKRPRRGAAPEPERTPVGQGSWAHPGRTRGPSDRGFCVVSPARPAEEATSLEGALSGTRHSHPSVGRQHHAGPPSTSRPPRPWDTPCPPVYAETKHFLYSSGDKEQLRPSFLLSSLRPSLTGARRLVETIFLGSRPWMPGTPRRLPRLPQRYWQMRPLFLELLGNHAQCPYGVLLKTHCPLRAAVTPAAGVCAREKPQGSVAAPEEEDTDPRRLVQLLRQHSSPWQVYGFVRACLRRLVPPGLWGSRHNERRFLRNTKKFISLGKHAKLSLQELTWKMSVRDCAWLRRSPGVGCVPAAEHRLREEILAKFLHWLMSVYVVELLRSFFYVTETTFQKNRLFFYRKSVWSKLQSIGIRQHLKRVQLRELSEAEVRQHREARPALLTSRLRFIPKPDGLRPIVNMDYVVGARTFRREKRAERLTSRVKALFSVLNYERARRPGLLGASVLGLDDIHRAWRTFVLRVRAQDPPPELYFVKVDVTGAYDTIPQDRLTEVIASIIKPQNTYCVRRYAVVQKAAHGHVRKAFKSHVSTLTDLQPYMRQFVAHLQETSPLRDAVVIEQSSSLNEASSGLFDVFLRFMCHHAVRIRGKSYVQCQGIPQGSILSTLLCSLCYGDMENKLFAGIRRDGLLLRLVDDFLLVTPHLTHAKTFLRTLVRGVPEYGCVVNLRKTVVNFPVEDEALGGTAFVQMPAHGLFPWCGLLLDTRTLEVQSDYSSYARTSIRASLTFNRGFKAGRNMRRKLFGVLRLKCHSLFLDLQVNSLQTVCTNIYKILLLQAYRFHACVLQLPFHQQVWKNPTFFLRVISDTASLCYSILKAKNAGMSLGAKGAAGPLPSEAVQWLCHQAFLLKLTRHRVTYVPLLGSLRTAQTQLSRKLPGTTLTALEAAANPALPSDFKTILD

`O=C(/C=C/c1ccc(O)c(O)c1)c1ccc(O)c(O)c1O` gave a pIC50 [1] of 5.22.

For `O=c1cc(-c2ccc(O)c(O)c2)oc2cc(O)ccc12`, the pIC50 [1] was less than 4.40.

For `O=c1cc(-c2ccc(O)c(O)c2)oc2c(O)cccc12`, the pIC50 [1] was less than 4.40.

Compound `O=c1cc(-c2ccc(O)c(O)c2)oc2ccccc12` has a pIC50 [1] of less than 4.40.

Compound `COc1ccc2c(=O)cc(-c3ccc4[nH]c(=O)c(=O)[nH]c4c3)oc2c1OC` has a pIC50 [1] of less than 4.40.

Compound `Cc1nc2cc(-c3cc(=O)c4ccc(O)c(O)c4o3)ccc2[nH]1` has a pIC50 [1] of less than 4.40.

With `COc1ccc2c(=O)cc(-c3ccc4[nH]c(CCCN(C)C)nc4c3)oc2c1OC` the pIC50 [1] was 6.33.

`COc1ccc(-c2cc(=O)c3ccc(O)c(O)c3o2)cc1O` showed a pIC50 [1] of 4.96.

Work on `O=C(/C=C/c1ccc(O)c(O)c1)c1ccc(O)c(O)c1` yielded a pIC50 [1] of 5.77.

With `COc1ccc2c(=O)cc(-c3ccc4[nH]c(C)nc4c3)oc2c1OC` the pIC50 [1] was 4.66.

With `O=c1cc(-c2cccc(O)c2)oc2c(O)c(O)ccc12` the pIC50 [1] was 4.30.

`O=c1[nH]c2ccc(-c3cc(=O)c4ccc(O)c(O)c4o3)cc2[nH]1` showed a pIC50 [1] of 5.92.

`O=c1cc(-c2ccc(O)c(O)c2)oc2c(O)c(O)ccc12` was tested, and the inhibition [2] was 50%, the inhibition [3] was 50% and the Activity [4] was “inactive”. The pIC50 [1] was 6.70.

`O=c1cc(-c2ccc3[nH]cnc3c2)oc2c(O)c(O)ccc12` was tested, and the pIC50 [1] was 5.40.

For `O=c1cc(-c2ccccc2)oc2c(O)c(O)ccc12` [7,8-DIHYDROXYFLAVONE], the pIC50 [1] was 4.44.

Compound `O=c1cc(-c2ccc(O)c(O)c2)oc2c(O)c(O)c(Cl)cc12` has a pIC50 [1] of 6.09.

For `COc1ccc(-c2cc(=O)c3ccc(O)c(O)c3o2)cc1OC`, the pIC50 [1] was 4.93.

`O=c1[nH]c2ccc(-c3cc(=O)c4ccc(O)c(O)c4o3)cc2[nH]c1=O` gave a pIC50 [1] of less than 4.40.

`COc1ccc2c(=O)cc(-c3ccc(O)c(O)c3)oc2c1OC` gave a pIC50 [1] of less than 4.40.
